Data published in ChEMBL document CHEMBL2069295, “Discovery of 6-substituted 4-anilinoquinazolines with dioxygenated rings as novel EGFR tyrosine kinase inhibitors” (Bioorg Med Chem Lett, 2012).
Values after ≈ are worked out from the molar mass of the structure shown. Active and inactive are the calls of the source. No cut-off for these calls is given here.

What was measured:
A-431 = assay: Antiproliferative activity against human A431 cells after 24 to 48 hrs by WST1 assay; assay type: functional, cell-based
MCF7 [1] = assay: cells; settings: Homo sapiens
B16-F10 [2] = assay: cells; settings: Mus musculus
[3] = molecular target: Receptor tyrosine-protein kinase erbB-2 (Homo sapiens, UniProt P04626); assay: Inhibition of recombinant HER2 expressed in baculovirus infected Sf9 cells using [32P]ATP incubated for 30 mins prior to ATP addition measured after 20 mins by liquid scintillation counting
Sequence of Receptor tyrosine-protein kinase erbB-2 (P04626 whole entry): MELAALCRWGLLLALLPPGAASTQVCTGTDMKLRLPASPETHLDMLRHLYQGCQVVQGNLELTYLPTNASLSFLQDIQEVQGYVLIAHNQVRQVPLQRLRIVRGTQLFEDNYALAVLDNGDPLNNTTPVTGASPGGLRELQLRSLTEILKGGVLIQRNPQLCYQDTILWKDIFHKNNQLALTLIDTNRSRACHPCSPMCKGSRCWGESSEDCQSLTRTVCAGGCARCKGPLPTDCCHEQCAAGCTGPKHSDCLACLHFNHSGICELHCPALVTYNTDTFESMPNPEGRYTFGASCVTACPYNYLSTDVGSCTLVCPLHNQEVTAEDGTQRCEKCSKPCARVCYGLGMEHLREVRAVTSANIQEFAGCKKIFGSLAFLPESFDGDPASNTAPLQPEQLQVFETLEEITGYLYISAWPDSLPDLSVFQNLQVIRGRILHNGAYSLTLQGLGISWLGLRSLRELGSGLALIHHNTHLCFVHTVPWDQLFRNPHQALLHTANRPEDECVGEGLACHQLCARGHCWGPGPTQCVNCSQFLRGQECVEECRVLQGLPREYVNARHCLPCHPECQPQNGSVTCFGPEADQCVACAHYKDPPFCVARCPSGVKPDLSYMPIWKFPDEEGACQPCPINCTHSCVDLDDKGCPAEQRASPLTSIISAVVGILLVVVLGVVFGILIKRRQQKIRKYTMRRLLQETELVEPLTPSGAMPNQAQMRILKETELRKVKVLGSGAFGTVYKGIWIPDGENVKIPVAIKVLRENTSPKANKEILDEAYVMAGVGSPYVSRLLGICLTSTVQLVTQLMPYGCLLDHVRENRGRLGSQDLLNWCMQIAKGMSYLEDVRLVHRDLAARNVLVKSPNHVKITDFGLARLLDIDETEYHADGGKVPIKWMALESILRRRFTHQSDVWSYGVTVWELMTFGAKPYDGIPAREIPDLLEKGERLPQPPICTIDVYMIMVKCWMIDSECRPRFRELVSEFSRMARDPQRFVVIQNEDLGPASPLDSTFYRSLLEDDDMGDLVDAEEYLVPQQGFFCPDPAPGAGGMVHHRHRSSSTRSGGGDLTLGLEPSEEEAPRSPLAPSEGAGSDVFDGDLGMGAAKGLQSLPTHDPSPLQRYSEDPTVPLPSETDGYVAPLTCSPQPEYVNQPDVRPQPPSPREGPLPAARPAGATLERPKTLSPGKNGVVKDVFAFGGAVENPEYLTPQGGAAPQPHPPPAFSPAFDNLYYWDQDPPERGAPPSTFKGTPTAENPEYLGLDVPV

[4] = molecular target: T1, Epidermal growth factor receptor (Homo sapiens, UniProt P00533); assay: Inhibition of EGFR in human A431 cell lysate using tyrosine/glutamic acid polymer as substrate by ELISA; set-up: species or system A-431
T1 sequence (P00533 whole entry): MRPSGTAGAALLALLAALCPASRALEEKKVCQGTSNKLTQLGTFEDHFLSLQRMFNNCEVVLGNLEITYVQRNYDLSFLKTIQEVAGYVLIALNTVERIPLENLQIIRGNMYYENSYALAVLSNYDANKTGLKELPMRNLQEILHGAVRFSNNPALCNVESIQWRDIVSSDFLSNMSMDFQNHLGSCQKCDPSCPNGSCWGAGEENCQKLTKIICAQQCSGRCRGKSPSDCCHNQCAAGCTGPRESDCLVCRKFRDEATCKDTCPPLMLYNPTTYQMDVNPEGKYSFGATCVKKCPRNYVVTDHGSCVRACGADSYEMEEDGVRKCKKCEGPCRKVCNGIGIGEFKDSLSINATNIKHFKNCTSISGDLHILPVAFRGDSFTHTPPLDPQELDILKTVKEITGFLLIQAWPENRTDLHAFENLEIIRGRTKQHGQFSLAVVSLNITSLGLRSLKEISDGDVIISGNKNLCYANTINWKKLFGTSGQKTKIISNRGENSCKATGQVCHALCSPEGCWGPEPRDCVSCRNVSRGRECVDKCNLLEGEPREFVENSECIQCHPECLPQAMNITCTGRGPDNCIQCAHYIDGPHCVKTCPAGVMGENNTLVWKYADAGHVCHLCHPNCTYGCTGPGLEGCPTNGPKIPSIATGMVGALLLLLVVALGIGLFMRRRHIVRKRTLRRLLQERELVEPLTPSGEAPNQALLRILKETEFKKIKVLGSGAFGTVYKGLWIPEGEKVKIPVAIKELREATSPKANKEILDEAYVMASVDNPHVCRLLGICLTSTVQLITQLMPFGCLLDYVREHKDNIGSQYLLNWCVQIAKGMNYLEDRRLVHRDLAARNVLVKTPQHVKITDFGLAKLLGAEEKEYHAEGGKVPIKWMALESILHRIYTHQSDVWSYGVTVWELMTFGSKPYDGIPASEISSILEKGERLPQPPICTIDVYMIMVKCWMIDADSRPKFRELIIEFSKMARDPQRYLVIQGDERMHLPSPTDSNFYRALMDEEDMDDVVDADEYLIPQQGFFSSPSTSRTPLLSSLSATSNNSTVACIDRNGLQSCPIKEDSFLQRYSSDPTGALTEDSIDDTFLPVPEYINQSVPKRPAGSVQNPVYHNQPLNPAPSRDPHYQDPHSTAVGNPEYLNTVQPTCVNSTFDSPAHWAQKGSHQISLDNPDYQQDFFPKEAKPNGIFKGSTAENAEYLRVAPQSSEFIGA

[5] = molecular target: Vascular endothelial growth factor receptor 2 (Homo sapiens, UniProt P35968); assay: Inhibition of VEGFR2 using ATP incubated for 30 mins prior to ATP addition measured after 60 mins by fluorimetry
Sequence of Vascular endothelial growth factor receptor 2 (P35968 whole entry): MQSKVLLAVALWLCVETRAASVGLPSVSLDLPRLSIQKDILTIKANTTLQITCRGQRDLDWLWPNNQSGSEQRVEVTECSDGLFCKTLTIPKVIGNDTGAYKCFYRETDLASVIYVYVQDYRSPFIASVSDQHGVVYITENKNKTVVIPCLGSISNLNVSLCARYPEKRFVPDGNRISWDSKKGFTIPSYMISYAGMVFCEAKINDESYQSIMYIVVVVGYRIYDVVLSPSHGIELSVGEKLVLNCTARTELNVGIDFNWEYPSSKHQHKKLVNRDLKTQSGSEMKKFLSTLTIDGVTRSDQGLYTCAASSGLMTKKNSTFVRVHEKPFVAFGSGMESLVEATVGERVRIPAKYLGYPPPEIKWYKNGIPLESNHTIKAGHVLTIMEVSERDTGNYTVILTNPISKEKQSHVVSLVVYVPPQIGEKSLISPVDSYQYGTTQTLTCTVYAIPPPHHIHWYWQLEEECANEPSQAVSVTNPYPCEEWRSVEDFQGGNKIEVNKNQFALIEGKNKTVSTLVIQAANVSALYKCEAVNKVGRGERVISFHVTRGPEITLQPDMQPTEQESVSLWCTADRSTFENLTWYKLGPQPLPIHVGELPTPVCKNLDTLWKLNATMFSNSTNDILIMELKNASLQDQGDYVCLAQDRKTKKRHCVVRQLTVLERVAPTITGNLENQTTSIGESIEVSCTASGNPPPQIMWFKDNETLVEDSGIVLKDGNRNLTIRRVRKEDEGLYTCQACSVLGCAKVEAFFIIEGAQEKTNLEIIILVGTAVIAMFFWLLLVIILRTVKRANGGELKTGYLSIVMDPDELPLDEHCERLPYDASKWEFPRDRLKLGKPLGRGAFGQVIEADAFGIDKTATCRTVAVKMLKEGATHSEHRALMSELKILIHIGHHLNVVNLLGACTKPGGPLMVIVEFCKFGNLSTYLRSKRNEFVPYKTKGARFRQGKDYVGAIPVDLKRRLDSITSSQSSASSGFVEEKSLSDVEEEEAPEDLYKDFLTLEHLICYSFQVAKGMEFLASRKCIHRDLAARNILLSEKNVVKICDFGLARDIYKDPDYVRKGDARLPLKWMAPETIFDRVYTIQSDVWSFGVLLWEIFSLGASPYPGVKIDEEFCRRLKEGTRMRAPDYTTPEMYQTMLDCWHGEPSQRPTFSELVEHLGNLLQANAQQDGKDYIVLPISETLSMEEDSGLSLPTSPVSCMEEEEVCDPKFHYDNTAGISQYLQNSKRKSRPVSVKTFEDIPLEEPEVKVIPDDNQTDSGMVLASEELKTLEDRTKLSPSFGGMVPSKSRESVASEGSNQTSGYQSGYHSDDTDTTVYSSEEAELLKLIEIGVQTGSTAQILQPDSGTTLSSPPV

A549 [6] = assay: Antiproliferative activity against human A549 cells after 24 to 48 hrs by WST1 assay; assay type: functional, cell-based
[7] = molecular target: T1, Epidermal growth factor receptor; assay: Inhibition of EGFR in human A431 cells assessed as inhibition of EGF-stimulated autophosphorylation at 100 nM incubated for 1 hr prior to EGF-induction measured after 15 mins by Western blot analysis; assay type: cell-based; settings: A-431
Outline: (§1)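 A431 cells were incubated […] with compound at 10 or 100 nM, then stimulated with EGF. Whole-cell lysates were Western blotted with an anti-phosphotyrosine antibody to detect EGFR autophosphorylation.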

MCF7 [8] = assay: Growth inhibition of human MCF7 cells at 10 ug/mL after 24 to 48 hrs by WST1 assay; assay type: functional; settings: read-out: GI
Outline: (§2)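 Single-concentration growth inhibition at 10 µg/mL, the top concentration used because higher levels precipitated in culture medium. Three separate experiments, each in triplicate.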

[9] = molecular target: T1, Epidermal growth factor receptor; assay: Inhibition of EGFR in human A431 cells assessed as inhibition of EGF-stimulated autophosphorylation at 10 nM incubated for 1 hr prior to EGF-induction measured after 15 mins by Western blot analysis; assay type: cell-based; settings: A-431; outline: as §1
A549 [10] = assay: Growth inhibition of human A549 cells at 10 ug/mL after 24 to 48 hrs by WST1 assay; assay type: functional; settings: read-out: GI; outline: as §2
B16-F10 [11] = assay: Growth inhibition of mouse B16F10 cells at 10 ug/mL after 24 to 48 hrs by WST1 assay; assay type: functional; settings: read-out: GI; outline: as §2

Row | Structure (SMILES) | IC50 (A-431) | IC50 (MCF7 [1]) | IC50 (B16-F10 [2]) | IC50 [3] | IC50 [4] | IC50 [5] | IC50 (A549 [6]) | inhibition [7] | inhibition of growth at 10 µg/mL (MCF7 [8]) | inhibition [9] | inhibition of growth at 10 µg/mL (A549 [10]) | inhibition of growth at 10 µg/mL (B16-F10 [11])
1 | Clc1cccc(Nc2ncnc3ccc(NCc4ccc5c(c4)OCCCCO5)cc23)c1 | 13.3 µg/mL (≈ 29.8 µM) | 21.3 µg/mL (≈ 47.7 µM) | 17.5 µg/mL (≈ 39.1 µM) | > 10000 nM | 920 nM | > 10000 nM | 44.8 µg/mL (≈ 100 µM) |  |  |  |  | 
2 | O=C(Nc1ccc2ncnc(Nc3cccc(Br)c3)c2c1)C1COc2ccccc2O1 (stereo unspecified) | 42.9 µg/mL (≈ 89.9 µM) | > 100 µg/mL | 50.1 µg/mL (≈ 105 µM) |  | 3680 nM |  | 73.8 µg/mL (≈ 155 µM) | Active | < 50% |  |  | 
3 | Brc1cccc(Nc2ncnc3ccc(NCc4ccc5c(c4)OCCCO5)cc23)c1 | 2.77 µg/mL (≈ 5.8 µM) | 5.02 µg/mL (≈ 10.5 µM) | 1.99 µg/mL (≈ 4.17 µM) | 4800 nM | 98 nM | > 10000 nM | 15.5 µg/mL (≈ 32.5 µM) | Active |  | Active |  | 
4 | O=C(Nc1ccc2ncnc(Nc3cccc(Cl)c3)c2c1)c1cccc2c1OCCO2 | 46.6 µg/mL (≈ 108 µM) | > 100 µg/mL | 9.86 µg/mL (≈ 22.8 µM) |  | 1290 nM |  | > 100 µg/mL |  | < 50% |  | < 50% | 
5 | Clc1cccc(Nc2ncnc3ccc(NCc4ccc5c(c4)OCCO5)cc23)c1 |  | 23.1 µg/mL (≈ 55.3 µM) | 16.3 µg/mL (≈ 39 µM) |  |  |  |  |  |  |  |  | 
6 | Brc1cccc(Nc2ncnc3ccc(NCc4ccc5c(c4)OCCO5)cc23)c1 | 12.5 µg/mL (≈ 27.1 µM) | 10.7 µg/mL (≈ 23.1 µM) | 12 µg/mL (≈ 25.9 µM) |  | 1020 nM |  | 58.3 µg/mL (≈ 126 µM) |  |  |  |  | 
7 | Brc1cccc(Nc2ncnc3ccc(NCc4ccc5c(c4)OCO5)cc23)c1 | 6.82 µg/mL (≈ 15.2 µM) | 14.5 µg/mL (≈ 32.2 µM) | 3.62 µg/mL (≈ 8.06 µM) |  | 630 nM |  | 68.7 µg/mL (≈ 153 µM) |  |  |  |  | 
8 | Brc1cccc(Nc2ncnc3ccc(NCc4ccc5c(c4)OCCCCO5)cc23)c1 | 15 µg/mL (≈ 30.6 µM) | 32.1 µg/mL (≈ 65.2 µM) | 20.6 µg/mL (≈ 42 µM) |  | 1140 nM |  | > 100 µg/mL |  |  |  |  | 
9 | O=C(Nc1ccc2ncnc(Nc3cccc(Br)c3)c2c1)c1cccc2c1OCCO2 | 20.3 µg/mL (≈ 42.6 µM) | 59.5 µg/mL (≈ 125 µM) | > 100 µg/mL |  | 1630 nM |  | 84 µg/mL (≈ 176 µM) |  |  |  |  | < 50%
10 | O=C(Nc1ccc2ncnc(Nc3cccc(Cl)c3)c2c1)C1COc2ccccc2O1 (stereo unspecified) | 19.9 µg/mL (≈ 45.9 µM) | 52.2 µg/mL (≈ 121 µM) | > 100 µg/mL |  | 2750 nM |  | 61.2 µg/mL (≈ 141 µM) |  |  |  |  | < 50%
11 | Clc1cccc(Nc2ncnc3ccc(NCc4ccc5c(c4)OCCCO5)cc23)c1 | 2.59 µg/mL (≈ 5.98 µM) | 4.28 µg/mL (≈ 9.89 µM) | 2.14 µg/mL (≈ 4.94 µM) |  | 216 nM |  | 31 µg/mL (≈ 71.7 µM) | Active |  |  |  | 
12 | Clc1cccc(Nc2ncnc3ccc(NCc4ccc5c(c4)OCO5)cc23)c1 |  | 7.36 µg/mL (≈ 18.2 µM) |  | 6500 nM |  | > 10000 nM |  |  |  |  |  | 
13 | COc1cc2ncnc(Nc3cccc(Br)c3)c2cc1OC | 2.26 µg/mL (≈ 6.27 µM) | 3.21 µg/mL (≈ 8.91 µM) |  |  |  |  | 8.13 µg/mL (≈ 22.6 µM) |  |  |  |  | 
